Screening results deposited in PubChem by several laboratories.
Rows were chosen to be rich in hits. Some 1.6% of all compounds tested hit in one or more screens of this group.
Beta2AR agonist: activates human beta-2 adrenergic receptor causing internalization; P07550; Am2.2-beta2AR cells, FAP receptor internalization, flow cytometry; response, % (concentration not given with the values); 0.43% of 340,000 active; AID 504454;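 active = response above a set limit, near 3 SD of response in nonfluorescent compounds, cut at about 42% in these data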
TLR4-MyD88 BLA: inhibitors of human TLR4-MyD88 binding. HeLa CL3-4 TLR4/MyD88 BLA complementation, FRET ratio. inhibition, % at 8.4 µM. 0.18% of 200,000 active. AID 861; in the data active = inhibition above about 25%;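 note: 0% = vehicle and 100% = reference inhibitor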
TLR9-MyD88 inh: inhibitors of human TLR9-MyD88 binding | Q9NR96+Q99836 | CHO BLA complementation TLR9-MyD88, CCF4 FRET ratio | inhibition, % at 4.98 µM | 0.21% of 340,000 active;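 active = inhibition above the mean over all tested compounds plus 3 SD, cut at about 21% in these data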;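 note: 0% = DMSO only wells and 100% = clavulanate BLA inhibitor control wells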
Dynein transport: blocks dynein driven cargo transport along microtubules | 0.47% of 220,000 active | z-score, hits read low | 3617.4 mouse cells, GR-EGFP nuclear translocation imaging; test concentration mostly 20 µM; stimulated with dexamethasone, 1 µM; active compounds read low;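 active = plate z-score of nuclear minus cytoplasmic receptor signal below a set negative limit, without overly bright fluorescence or cell loss, cut at about -3.5 in these data, passing the limit was not always enough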;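 note: z-score of nuclear minus cytoplasmic ring GR-EGFP intensity difference per well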
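Buffer or medium: tetracycline-free induction medium containing charcoal-stripped FBS / Reagent: dexamethasone agonist, 1.0 µM final, for 30 min / Technique: automated 10x imaging of fixed Hoechst-stained cells / Times: induction 48 h, compound 1 h, agonist 30 min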
ABHD5 PLIN5 PPI: ABHD5-PLIN5 protein interaction inhibition; Q00G26+Q8WTS1; Split G. princeps luciferase complementation, luminescence, 4 h; inhibition, % at 4 µM; 0.78% of 360,000 active; AID 602281;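 active = inhibition above the mean inhibition across every tested compound plus 3 SD, cut at about 22% in these data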;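 note: 0% = DMSO only wells and the 100% control is not disclosed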
NOD2 RIPK2 PPI: blocks binding of human NOD2 to RIPK2. O43353. CHO BLA complementation NOD2-RIPK2, CCF4 ratio. inhibition, % at 4.98 µM. 0.38% of 360,000 active; in the data active = inhibition above about 21%;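 note: 0% = vehicle only and 100% = reference blocker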
Target sequence (O43353 whole entry, looked up): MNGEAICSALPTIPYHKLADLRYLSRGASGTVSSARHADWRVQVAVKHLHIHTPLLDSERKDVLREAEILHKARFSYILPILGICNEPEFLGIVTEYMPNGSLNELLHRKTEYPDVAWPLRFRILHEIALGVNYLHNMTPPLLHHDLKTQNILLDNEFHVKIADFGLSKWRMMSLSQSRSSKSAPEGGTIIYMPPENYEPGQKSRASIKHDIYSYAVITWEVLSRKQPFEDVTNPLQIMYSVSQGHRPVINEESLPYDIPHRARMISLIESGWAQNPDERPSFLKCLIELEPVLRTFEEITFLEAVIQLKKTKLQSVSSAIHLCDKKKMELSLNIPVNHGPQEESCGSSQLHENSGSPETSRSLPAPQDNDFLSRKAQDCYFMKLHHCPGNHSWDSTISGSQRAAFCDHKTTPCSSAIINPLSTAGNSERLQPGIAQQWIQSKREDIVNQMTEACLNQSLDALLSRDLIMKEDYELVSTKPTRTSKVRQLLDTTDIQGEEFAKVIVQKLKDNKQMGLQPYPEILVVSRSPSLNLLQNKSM
NOD2-RIPK2 conf: NOD2-RIPK2 interaction inhibition confirmed; CHO cells, NOD2-RIPK2 BLA complementation, CCF4 FRET; shares compounds with NOD2 RIPK2 PPI; 70% of 1,200 active; AID 624370; inhibition, % at 4.98 µM;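 active = mean inhibition across replicates above a set limit taken from the earlier primary screen, cut at about 21% in these data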;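 note: 0% = DMSO-only wells and the high end = clavulanate BLA-blocked wells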
NOD2 BLA counter: counter-screen for NOD2-RIPK2 interaction inhibitors: BLA reporter | 57% of 1,200 active | shares compounds with NOD2 RIPK2 PPI | inhibition, % at 4.98 µM | CHO BLA reporter, CCF4 FRET ratio, counterscreen;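 active = mean inhibition above the low-control mean inhibition plus three low-control SD, cut at about 11% in these data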;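 note: 0% = DMSO only wells and 100% = clavulanate high control wells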
* = called active by the depositor; . = not tested or not shown; + = active, no number.

SMILES | Beta2AR agonist | TLR4-MyD88 BLA | TLR9-MyD88 inh | Dynein transport | ABHD5 PLIN5 PPI | NOD2 RIPK2 PPI | NOD2-RIPK2 conf | NOD2 BLA counter
CC(C)C(=O)N[C@H]1CCC2C3CC=C4C[C@@H](O)CC[C@]4(C)C3CC[C@@]21C (some centres not stated) | -4.8 | . | -0.4 | . | 3.4 | -4.2 | . | .
CCCCCNC(=O)C(C1CC1)n1c(=O)c(-c2cc3ccccc3[nH]2)nc2ccccc21 (configuration not stated) | . | . | . | . | -10.1 | 44.8* | 37.1* | 64.0*
Cc1cccc(C)c1NC(=O)C(c1ccccc1)n1c(=O)c(-c2cc3ccccc3[nH]2)nc2ccccc21 (configuration not stated) | . | . | . | . | 0.3 | 46.6* | 45.3* | 67.7*
CC(C)c1nc2sc3c(NCc4ccco4)ncnc3c2c2c1COC(C)(C)C2 | 6.6 | -4.4 | -0.2 | -0.102 | 6.1 | 5.6 | . | .
Cc1cccc(CS(=O)(=O)Cc2ccc(C(=O)NC(C)c3ccccc3)o2)c1 (configuration not stated) | -4.1 | . | -3.4 | . | -4.8 | 2.4 | . | .
CCNC(=O)NC(=O)C(C)N1C(=O)NC(c2ccccc2)(c2ccccc2)C1=O (configuration not stated) | 1.8 | . | -4.8 | . | 1.6 | + | 0.4 | -1.6
CCCCCCn1c(=O)n2n(c1=O)C[C@]1(OC(=O)Nc3c(C)noc3C)CN(S(=O)(=O)c3ccc(C)cc3)C[C@]1(O)C2 | . | . | -1.4 | . | -9.7 | -6.6 | . | .
Cc1c(Cl)cccc1NC(CC(=O)c1ccccc1)C(=O)OCC(=O)c1cccs1 (configuration not stated) | -0.5 | -0.2 | -4.3 | 0.297 | 13.5 | -12.5 | . | .
CCCCCC[n+]1ccccc1/C=C/c1ccc(N(C)C)cc1 | . | . | . | . | 12.2 | 33.5* | 41.0* | 40.8*
O=C(CN1C(=O)c2ccccc2S1(=O)=O)NCCSC1CCCCC1 | -2.5 | 2.4 | -10.1 | 0.156 | -2.2 | -6.4 | . | .
CC(=O)NC(c1cccc([N+](=O)[O-])c1)c1ccc2cccnc2c1O (configuration not stated) | -2.8 | . | 6.2 | . | 0.9 | 7.0 | . | .
CCCCCn1c(=O)c(C(=O)c2ccccc2)nc2ccccc21 | -2.2 | 4.2 | -13.5 | -2.1 | 4.4 | -5.9 | . | .
CCOC(=O)CSC1=C(C#N)C(c2ccc(Cl)cc2)CC(=O)N1 (configuration not stated) | 16.1 | -11.7 | 2.5 | 1.34 | -7.7 | 4.0 | . | .
CC(=O)Oc1ccccc1C(=O)Nc1ccccc1 | 2.0 | . | 10.6 | . | -5.6 | 1.1 | . | .
O=C(Nc1ccc2ccccc2c1)C(c1ccccc1)n1c(=O)c(-c2cc3ccccc3[nH]2)nc2ccccc21 (configuration not stated) | . | . | . | . | -13.3 | 46.8* | 41.6* | 66.2*
CC(C)CC(C(=O)OCC(=O)Nc1cccc(Cl)c1)N1C(=O)C2CC=CCC2C1=O (configuration not stated) | 14.3 | 6.8 | 0.2 | -0.31 | -2.8 | 21.7* | -1.7 | -3.0
O=C(CNC(=O)c1cccc([N+](=O)[O-])c1)OCCCC(=O)c1ccc(F)cc1 | -9.6 | . | -0.8 | . | 0.0 | 25.8* | -7.5 | -3.7
COc1ccc(-n2nnnc2C(c2ccccc2OC(F)(F)F)N2CCN(C/C=C/c3ccccc3)CC2)cc1 (configuration not stated) | . | . | . | . | 8.0 | -5.4 | . | .
COC(=O)c1ccc(CNC(=O)/C=C/[C@H]2O[C@@H](n3cc(C)c(=O)[nH]c3=O)C[C@@H]2O)cc1 | . | . | . | . | -6.0 | 7.1 | . | .
CCN(C(=O)c1c(C)cc(=O)oc1C)c1ccc2c(c1)OCO2 | 1.9 | -3.5 | -2.6 | 0.322 | -3.5 | -2.0 | . | .
Cc1ccc(CNC(=O)C2CC(=O)N(C3CCCC3)C2)cc1 (configuration not stated) | -4.1 | . | -13.7 | . | 9.2 | 3.2 | . | .
COc1ccc(CC2C(=O)NC(C)C(=O)N(C)C3Cc4ccc(cc4)Oc4cc(ccc4O)CC(C(=O)NC(C)C(=O)NC(C)C(=O)N2C)N(C)C3=O)cc1 (configuration not stated) | 2.3 | . | -1.7 | . | -8.1 | 22.4* | 26.1* | -1.9
CCCCCNC(=O)C(c1ccc(-c2ccccc2)cc1)n1c(=O)c(-c2cc3ccccc3[nH]2)nc2ccccc21 (configuration not stated) | . | . | . | . | 0.7 | 24.9* | 36.8* | 63.9*
CSc1nnc(NC(=O)c2ccco2)s1 | 2.2 | . | -1.1 | . | -5.7 | 2.6 | . | .
CCc1ccc2nc(N(CCCN(C)C)C(=O)c3ccc(S(=O)(=O)N4CCc5ccccc5C4)cc3)sc2c1 | 34.9 | . | 14.6 | . | 20.0 | 21.7* | 23.4* | 4.8
SMILES | Beta2AR agonist | TLR4-MyD88 BLA | TLR9-MyD88 inh | Dynein transport | ABHD5 PLIN5 PPI | NOD2 RIPK2 PPI | NOD2-RIPK2 conf | NOD2 BLA counter
COCCN(C(=O)COC(=O)CCC1CCCCC1)c1c(N)n(Cc2ccccc2)c(=O)[nH]c1=O | . | . | 4.3 | . | 0.6 | 27.6* | 2.5 | -1.9
Cc1ccc2c(c1)/C(=C/c1ccco1)C(=O)N2 | -2.6 | -20.4 | -3.1 | -1.04 | 4.5 | 2.8 | . | .
O=Nc1c(O)[nH]c2ccc(Cl)c(Cl)c12 | -3.5 | . | 17.4 | . | -8.1 | 28.4* | 26.4* | 15.2*
COc1ccccc1OCCn1cc(/C=C(\C#N)C(=O)NCc2cccs2)c2ccccc21 | -7.1 | 8.3 | -0.1 | -0.673 | 2.8 | 28.8* | -8.3 | -0.2
CS(=O)(=O)c1ccc(C(=O)OCC(=O)N2CCN(CCC3CCCCC3)CC2)cc1[N+](=O)[O-] | . | . | . | . | 12.4 | 55.0* | 57.6* | 8.6
COc1cc(/C=C2/C(=N)N3C(=NC2=O)SN=C3S(C)(=O)=O)ccc1OS(=O)(=O)c1ccc(C)cc1 | -8.3 | . | 9.2 | . | -12.8 | 22.9* | -1.7 | -8.9
N#Cc1ccc(C(C(=O)NCc2ccccc2)n2c(=O)c(-c3cc4ccccc4[nH]3)nc3ccccc32)cc1 (configuration not stated) | . | . | . | . | 4.0 | 57.8* | 54.0* | 72.0*
C=CCOC(=O)Nc1nc(CCNC(=O)OC(C)(C)C)c(C(=O)OC)s1 | . | . | . | . | -2.9 | -18.1 | . | .
COc1ccc(C=NNc2ccc([N+](=O)[O-])cc2S(=O)(=O)Nc2ccccc2C(=O)O)cc1OC | 7.4 | . | 8.6 | . | 7.5 | 27.0* | 36.1* | 35.7*
COc1ccccc1/C=C(/NC(=O)c1ccc(Cl)cc1Cl)C(=O)O | 5.3 | -7.4 | 7.0 | -0.986 | -0.7 | 31.8* | 6.9 | 1.4
COc1ccccc1C(=O)Nc1ccc(C)cc1C(=O)c1ccccc1 | 26.3 | -1.5 | -3.4 | -0.201 | -5.5 | 22.4* | -10.1 | -4.5
CC1CN(C2CCCCC2)C(=S)N(c2ccccc2)C1=O (configuration not stated) | -5.4 | . | -0.6 | . | 8.5 | -1.1 | . | .
CC(=O)Nc1cccc(S(C)(=O)=O)c1 | 5.8 | 10.7 | -9.7 | 1.33 | -5.4 | 21.3* | -1.9 | -4.2
O=C(NCc1cccnc1)c1ccc2sc([C@@H]3O[C@H](CO)[C@H](O)[C@H](O)[C@H]3O)nc2c1 | . | . | . | . | 2.9 | -16.5 | . | .
